Reference: ChEMBL document CHEMBL1140966, “Syntheses and evaluation of 3-(3-bromo phenyl)-5-phenyl-1-(thiazolo [4,5-b] quinoxaline-2-yl)-2-pyrazoline derivatives” (Eur J Med Chem, 2008)

What was measured:
Entamoeba histolytica = experiment: Antiamoebic activity against Entamoeba histolytica HMI:IMSS after 72 hrs by microdilution method; assay type: functional, organism-based
Procedure, shortened: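 E. histolytica HMI:IMSS trophozoites grown in TYIS-33 medium. Compounds dissolved in DMSO, made up to 1 mg/ml with medium, then twofold serial dilutions in 96-well plates. 1.7 × 10⁴ viable organisms/well; plates gassed with nitrogen for 10 min, 37 °C for 72 h. Cells methanol-fixed and eosin-stained, dye released with 0.1 N NaOH, OD read at 490 nm. IC50 taken from linear regression of % inhibition vs log dose.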

[1] = Safety index, ratio of IC50 for human kidney epithelial cells to IC50 for Entamoeba histolytica HMI:IMSS; assay type: toxicity, cell-based, Epithelial cell; details: read-out: Ratio IC50
Procedure, shortened: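 Ratio computed as toxicity IC50 in human kidney epithelial cells (concentration killing 50% of cells, MTT) over protozoal IC50 against E. histolytica (concentration killing 50% of amoebae).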

[2] = Cytotoxicity against human kidney epithelial cells after 44 hrs by MTT assay; assay type: cell-based; details: Epithelial cell
Procedure, shortened: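 Transformed human kidney epithelial (Graham) cells kept at 37 °C in 5% CO2. Trypsinized cells adjusted to 0.5 million cells/mL and plated with compound. After 44 h, 2 mM MTT added for a further 4 h, then DMSO added to dissolve formazan. Absorbance read at 540 nm with 690 nm reference; % viability calculated against controls.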

SMILES	IC50 (Entamoeba histolytica)	selectivity ratio [1]	IC50 [2]
CCc1ccccc1C1CC(c2cccc(Br)c2)=NN1c1nc2nc3ccccc3nc2s1 (centres undefined)	2490 nM	> 24.1	> 60000 nM
CC(C)c1ccccc1C1CC(c2cccc(Br)c2)=NN1c1nc2nc3ccccc3nc2s1 (centres undefined)	1870 nM	> 32.1	> 60000 nM
Clc1cccc(C2CC(c3cccc(Br)c3)=NN2c2nc3nc4ccccc4nc3s2)c1Cl (centres undefined)	700 nM	> 85.7	> 60000 nM
Cc1cc(C)c(/C=C/C(=O)c2cccc(Br)c2)c(C)c1	1800 nM	–	–
Cc1ccc(/C=C/C(=O)c2cccc(Br)c2)cc1	2490 nM	–	–
O=C(/C=C/c1ccccc1Cl)c1cccc(Br)c1	2230 nM	–	–
Brc1cccc(C2=NN(c3nc4nc5ccccc5nc4s3)C(c3ccccc3)C2)c1 (centres undefined)	140 nM	> 428	> 60000 nM
Brc1cccc(C2=NN(c3nc4nc5ccccc5nc4s3)C(c3c[nH]c4ccccc34)C2)c1 (centres undefined)	80 nM	> 750	> 60000 nM
CC(C)c1ccccc1/C=C/C(=O)c1cccc(Br)c1	1920 nM	–	–
O=C(/C=C/c1ccc(Cl)cc1Cl)c1cccc(Br)c1	1110 nM	–	–
Cc1ccc(C2CC(c3cccc(Br)c3)=NN2c2nc3nc4ccccc4nc3s2)cc1 (centres undefined)	100 nM	> 600	> 60000 nM
Cc1cc(C)c(C2CC(c3cccc(Br)c3)=NN2c2nc3nc4ccccc4nc3s2)c(C)c1 (centres undefined)	1290 nM	> 46.5	> 60000 nM
Clc1ccccc1C1CC(c2cccc(Br)c2)=NN1c1nc2nc3ccccc3nc2s1 (centres undefined)	680 nM	> 88.2	> 60000 nM
Cc1ncc([N+](=O)[O-])n1CCO [METRONIDAZOLE]	–	> 55.5	> 100000 nM

Further lines, with some results ahead:

IC50 (Entamoeba histolytica)	SMILES	selectivity ratio [1]	IC50 [2]
2610 nM	CCc1ccccc1C1CC(c2cccc(Br)c2)=NN1C(N)=S (centres undefined)	–	–
560 nM	NC(=S)N1N=C(c2cccc(Br)c2)CC1c1cccc(Cl)c1Cl (centres undefined)	–	–
190 nM	NC(=S)N1N=C(c2cccc(Br)c2)CC1c1ccccc1 (centres undefined)	–	–
4380 nM	Cc1ccc(C2CC(c3cccc(Br)c3)=NN2C(N)=S)cc1 (centres undefined)	–	–
1710 nM	Cc1cc(C)c(C2CC(c3cccc(Br)c3)=NN2C(N)=S)c(C)c1 (centres undefined)	–	–
1900 nM	NC(=S)N1N=C(c2cccc(Br)c2)CC1c1ccccc1Cl (centres undefined)	–	–
2280 nM	NC(=S)N1N=C(c2cccc(Br)c2)CC1c1c[nH]c2ccccc12 (centres undefined)	–	–
2340 nM	CC(C)c1ccccc1C1CC(c2cccc(Br)c2)=NN1C(N)=S (centres undefined)	–	–
